Reference: ChEMBL document CHEMBL1128454, “Cyclization-activated prodrugs: N-(substituted 2-hydroxyphenyl and 2-hydroxypropyl)carbamates based on ring-opened derivatives of active benzoxazolones and oxazolidinones as mutual prodrugs of acetaminophen” (J Med Chem, 1995)

What was measured:
[1] = its bimolecular rate constant (KOH) at 25 degree C (m = 0.5); type: ADME
Summary of the method: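 Hydrolysis followed by UV spectrophotometry in aqueous NaOH or buffer (carbonate, borax, Tris, phosphate) at 25 °C, ionic strength 0.5 M. Second-order constant kOH taken from the linear plot of kobsd vs [OH-] over the pH-dependent region. kobsd came from ln(OD) vs time plots. pH in the cell was read before and after reaction.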

[2] = Compound was evaluated for its rate constant (Kp) which are average values of Kobs measured in the pH range 10-11 at 25 degree C (micro = 0.5 M ).; type: ADME
Summary of the method: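 Spectrophotometric hydrolysis in aqueous NaOH or carbonate/borax buffers, 25 °C, ionic strength 0.5 M. kp is the average of kobsd values measured over pH 10-11 (the pH-independent plateau). kobsd came from first-order ln(OD) vs time plots. Error in each rate constant about ±3%.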

[3] = Compound was evaluated for pKa; type: physicochemical
Summary of the method: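 Apparent kinetic pKa obtained by fitting the pH-rate profile (log kobsd vs pH, UV-monitored hydrolysis in NaOH and carbonate, borax, Tris or phosphate buffers) to a rate law combining the pH-independent constant with the acid dissociation constant of the prodrug hydroxyl.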

[4] = its hydrolysis half life in human plasma (pH 7.4); type: ADME, organism-based
Summary of the method: (§1)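 Prodrug in acetonitrile or dioxane added to 0.05 M phosphate buffer pH 7.40 containing 80% human or rat plasma, about 0.04 mg/mL initial, at 37 or 25 °C. Aliquots quenched and deproteinized with 0.05 M methanolic HCl, centrifuged, then analysed by reversed-phase HPLC with diode-array detection. First-order constants from ln plots of drug or prodrug concentration vs time.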

[5] = its hydrolysis half life in phosphate buffer (pH 7.4); type: ADME
Summary of the method: (§2)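 Prodrug hydrolysed in pH 7.40 phosphate buffer at 37 °C (some runs at 25 °C) and monitored by UV spectrophotometry until product formation, about 10 half-lives. First-order kobsd from ln(OD) vs time, with pH checked before and after. Half-life taken as 0.693/kobsd.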

[6] = its hydrolysis half life in rat plasma (pH 7.4); type: ADME, organism-based; summary of the method: as §1
[7] = Compound was evaluated for its hydrolysis half life obtained from the relation Kobs was measured in a pH 7.4 phosphate buffer at 37 degree C (micro = 0.5 M ).; type: ADME; details: for half-life: phosphate buffer; summary of the method: as §2

| Kp [2] [s⁻¹] | pKa [3] | half-life [7] [min] | Structure (SMILES) | also measured |
| --- | --- | --- | --- | --- |
| – | – | – | CNC(=O)Oc1ccc(NC(C)=O)cc1 | KOH [1]: 11.5 M⁻¹ s⁻¹ |
| 2.75e-06 | 14.3 | – | O=C(Nc1cc(Cl)ccc1O)OCCCl | – |
| 0.0221 | 9.49 | 0.233 | CC(=O)Nc1ccc(OC(=O)Nc2cc(C(=O)c3ccccc3)ccc2O)cc1 | half-life ([4]; read-out: T1/2): 10.2 min; half-life [5]: 0.233 min; half-life ([6]; read-out: T1/2): 2.9 min |
| – | – | – | CC(=O)Nc1ccc(OC(=O)NCC(O)COc2cc(C)cc(C)c2)cc1 (configuration not stated) | half-life ([4]; read-out: T1/2): 45 min; half-life [5]: 416 min; half-life ([6]; read-out: T1/2): 62 min |
| 0.00025 | 13.6 | – | C#CCOC(=O)Nc1cc(Cl)ccc1O | T1/2 ([7]; buffer): 108 min |
| 0.7 | 8.97 | 0.0518 | O=C(Nc1cc(Cl)ccc1O)Oc1cccc(C(F)(F)F)c1 | – |
| 8.63e-07 | 16 | 418000 | CCOC(=O)Nc1cc(Cl)ccc1O | – |
| 0.119 | 9.49 | 0.0965 | CC(=O)Nc1ccc(OC(=O)Nc2ccc(C(=O)c3ccccc3)cc2O)cc1 | half-life [4]: 1 min; half-life [5]: 0.097 min; half-life [6]: 0.233 min |
| 0.205 | 9.49 | 0.118 | CC(=O)Nc1ccc(OC(=O)Nc2cc(Cl)ccc2O)cc1 | half-life [4]: 1.1 min; half-life [5]: 0.118 min; half-life [6]: 0.833 min |
| 0.000806 | 13.2 | 42.5 | O=C(Nc1cc(Cl)ccc1O)OCC(Cl)Cl | half-life ([4]; read-out: T1/2): 105 min; half-life ([6]; read-out: T1/2): 53.8 min |
| 5.93e-06 | 14.2 | – | CC#CCOC(=O)Nc1cc(Cl)ccc1O | – |
| 0.279 | 9.38 | 0.125 | CC(=O)Nc1cccc(OC(=O)Nc2cc(Cl)ccc2O)c1 | – |
| 1.05e-06 | 15.5 | 105000 | COC(=O)Nc1cc(Cl)ccc1O | – |
| 0.0806 | 10.4 | 0.383 | Cl.Nc1ccc(OC(=O)Nc2cc(Cl)ccc2O)cc1 | – |
| – | – | – | COc1ccccc1OCC(O)CNC(=O)Oc1ccc(NC(C)=O)cc1 (configuration not stated) | KOH [1]: 10.5 M⁻¹ s⁻¹; half-life ([4]; read-out: T1/2): 59 min; half-life [5]: 371 min; half-life ([6]; read-out: T1/2): 58 min |
| 0.014 | 12.4 | 2.58 | O=C(Nc1cc(Cl)ccc1O)OCC(F)(F)F | – |
| – | – | – | COc1ccc(Cl)cc1NC(=O)Oc1ccc(NC(C)=O)cc1 | KOH [1]: 510 M⁻¹ s⁻¹ |
| 0.503 | 9.02 | 0.0634 | O=C(Nc1cc(Cl)ccc1O)Oc1cccc(Cl)c1 | – |
| 0.0976 | 10.2 | 0.37 | COc1ccc(OC(=O)Nc2cc(Cl)ccc2O)cc1 | – |
| – | – | – | COc1ccccc1OCC(CNC(=O)Oc1ccc(NC(C)=O)cc1)OC (configuration not stated) | half-life ([4]; read-out: T1/2): 134 min; half-life [5]: 502 min; half-life ([6]; read-out: T1/2): 153 min |
| 0.184 | 9.8 | 0.187 | CC(C)(C)OC(=O)Nc1ccc(OC(=O)Nc2cc(Cl)ccc2O)cc1 | – |
| 0.169 | 10 | 0.2 | O=C(Nc1cc(Cl)ccc1O)Oc1ccccc1 | – |

| Structure (SMILES) | Kp [2] [s⁻¹] | pKa [3] | half-life [7] [min] | also measured |
| --- | --- | --- | --- | --- |
| O=C(Nc1cc(Cl)ccc1O)OCC(Cl)(Cl)Cl | 1.14 | 12.7 | 276000 | half-life ([4]; read-out: T1/2): 10.1 min; half-life ([6]; read-out: T1/2): 7.5 min |
